Source: article PMC6880868 (Cancer cell, 2019)

Assays:
STAT3 [1] = molecular target: T1, STAT3 (Homo sapiens, UniProt P40763); experiment: STAT3 protein degradation in human cells; format: cell-based
Summary of the method: (§1)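 Treated cells were lysed in cell lysis buffer, resolved by SDS-PAGE, transferred to PVDF and probed by immunoblotting.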

STAT5A = STAT5A (Homo sapiens, UniProt P42229); experiment: Bio-Layer Interferometry binding, STAT5A
Summary of the method: (§2)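 Purified recombinant human STAT proteins were biotinylated, then direct binding of the test compound was measured by Bio-Layer Interferometry to give Kd.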

STAT5B = STAT5B (Homo sapiens, UniProt P51692); experiment: Bio-Layer Interferometry binding, STAT5B
Chain of STAT5B (P51692 138-710): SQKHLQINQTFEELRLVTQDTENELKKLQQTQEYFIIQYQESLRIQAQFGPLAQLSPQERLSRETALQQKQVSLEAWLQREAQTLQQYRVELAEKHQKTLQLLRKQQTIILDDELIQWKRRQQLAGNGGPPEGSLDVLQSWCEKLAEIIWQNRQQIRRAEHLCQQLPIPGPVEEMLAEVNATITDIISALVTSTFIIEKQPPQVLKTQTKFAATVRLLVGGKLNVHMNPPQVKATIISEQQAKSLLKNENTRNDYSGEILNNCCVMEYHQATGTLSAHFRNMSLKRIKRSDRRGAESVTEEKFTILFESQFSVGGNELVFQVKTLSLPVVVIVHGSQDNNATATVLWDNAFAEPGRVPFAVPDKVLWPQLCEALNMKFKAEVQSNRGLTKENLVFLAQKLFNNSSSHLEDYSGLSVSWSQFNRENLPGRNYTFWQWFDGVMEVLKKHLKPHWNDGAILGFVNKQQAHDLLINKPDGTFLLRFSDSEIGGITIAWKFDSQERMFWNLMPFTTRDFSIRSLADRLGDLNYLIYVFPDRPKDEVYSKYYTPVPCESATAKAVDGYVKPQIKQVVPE
Summary of the method: as §2

STAT6 = STAT6 (Homo sapiens, UniProt P42226); experiment: Bio-Layer Interferometry binding, STAT6
Chain of STAT6 (P42226 113-658): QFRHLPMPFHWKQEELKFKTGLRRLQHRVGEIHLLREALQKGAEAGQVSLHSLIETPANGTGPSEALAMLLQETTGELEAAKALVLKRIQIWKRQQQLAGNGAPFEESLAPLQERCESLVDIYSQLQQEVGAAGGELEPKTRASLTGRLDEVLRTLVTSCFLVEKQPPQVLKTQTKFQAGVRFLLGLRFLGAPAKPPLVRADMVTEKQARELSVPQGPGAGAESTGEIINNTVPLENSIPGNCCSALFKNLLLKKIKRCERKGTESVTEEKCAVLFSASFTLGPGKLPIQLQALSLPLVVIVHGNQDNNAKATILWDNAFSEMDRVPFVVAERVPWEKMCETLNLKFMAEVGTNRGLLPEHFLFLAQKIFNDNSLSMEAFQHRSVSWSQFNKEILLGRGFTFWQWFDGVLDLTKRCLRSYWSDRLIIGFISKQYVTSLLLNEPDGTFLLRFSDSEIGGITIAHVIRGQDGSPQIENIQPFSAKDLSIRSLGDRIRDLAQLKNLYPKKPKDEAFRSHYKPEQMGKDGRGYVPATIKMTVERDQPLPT
Summary of the method: as §2

[2] = tested on: STAT1, STAT4 and other STATs; experiment: Degradation of other STAT proteins in cells; format: cell-based, human
Summary of the method: as §1

mutated STAT3 proteins [3] = molecular target: mutated STAT3 proteins (Homo sapiens, UniProt P40763, Y705F); experiment: Degradation of mutated STAT3 proteins in cells; format: cell-based; conditions: DLD-1/STAT3 Y705F/Y705F cells, 1 μM, 24 hr
Chain of mutated STAT3 proteins (Homo sapiens, UniProt P40763, Y705F) (Q96SW2 whole entry): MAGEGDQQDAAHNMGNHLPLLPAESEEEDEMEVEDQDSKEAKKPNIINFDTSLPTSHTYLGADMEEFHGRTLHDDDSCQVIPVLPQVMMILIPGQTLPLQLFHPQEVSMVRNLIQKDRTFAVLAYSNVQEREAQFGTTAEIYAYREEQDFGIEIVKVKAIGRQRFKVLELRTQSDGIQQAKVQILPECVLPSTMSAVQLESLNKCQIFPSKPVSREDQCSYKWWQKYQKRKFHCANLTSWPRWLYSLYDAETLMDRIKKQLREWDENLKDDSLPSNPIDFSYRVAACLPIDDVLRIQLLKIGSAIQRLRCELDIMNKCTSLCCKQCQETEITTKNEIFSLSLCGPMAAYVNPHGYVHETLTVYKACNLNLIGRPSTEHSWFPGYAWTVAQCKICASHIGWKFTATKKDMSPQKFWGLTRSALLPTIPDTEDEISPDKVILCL
Chain of mutated STAT3 proteins (Homo sapiens, UniProt P40763, Y705F) (P40763 2-770 Y705F): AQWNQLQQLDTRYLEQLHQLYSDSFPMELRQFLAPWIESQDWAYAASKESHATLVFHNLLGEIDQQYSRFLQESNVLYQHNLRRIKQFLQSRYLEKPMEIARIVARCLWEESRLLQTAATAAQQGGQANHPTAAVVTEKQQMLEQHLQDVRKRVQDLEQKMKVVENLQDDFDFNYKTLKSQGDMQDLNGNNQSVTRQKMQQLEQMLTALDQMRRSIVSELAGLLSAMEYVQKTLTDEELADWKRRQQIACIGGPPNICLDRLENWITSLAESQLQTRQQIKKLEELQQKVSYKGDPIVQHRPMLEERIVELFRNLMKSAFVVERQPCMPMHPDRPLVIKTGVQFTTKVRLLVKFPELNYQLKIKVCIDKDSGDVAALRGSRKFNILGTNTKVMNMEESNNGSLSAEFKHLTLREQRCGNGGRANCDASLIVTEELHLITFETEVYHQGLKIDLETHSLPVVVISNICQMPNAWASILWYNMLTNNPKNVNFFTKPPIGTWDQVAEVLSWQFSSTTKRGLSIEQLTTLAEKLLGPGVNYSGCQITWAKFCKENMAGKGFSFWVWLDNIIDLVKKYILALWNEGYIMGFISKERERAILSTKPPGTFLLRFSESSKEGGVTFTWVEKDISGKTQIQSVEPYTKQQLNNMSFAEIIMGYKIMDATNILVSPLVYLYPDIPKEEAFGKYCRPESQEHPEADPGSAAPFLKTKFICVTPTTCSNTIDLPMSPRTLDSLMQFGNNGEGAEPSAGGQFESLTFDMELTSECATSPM

mutated STAT3 proteins [4] = experiment: Degradation of mutated STAT3 proteins in cells; format: cell-based, human
[5] = tested on: DNA binding activities of STAT1, STAT5A or STAT5B; experiment: STAT1, STAT5A, STAT5B DNA binding activity assay; format: cell-based, human; conditions: MOLM-16
Summary of the method: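 Nuclear extraction: cells were swelled 15 min on ice in hypotonic HEPES pH 7.9/10 mM KCl buffer with DTT and phosphatase/protease inhibitors. NP-40 was added (0.5% final), and nuclei were extracted 15 min at 4°C in 0.4 M NaCl HEPES buffer, then cleared at 5,000 × g. ELISA: 5 μg extract was bound 1 hr at room temperature in TransAM STAT ELISA wells. Wells then received STAT antibody (1:1000, 1 hr), HRP secondary (1 hr) and colour development.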

MOLM-16 = experiment: 4-day CellTiter Glo cell viability assay, MOLM-16; format: cell-based; conditions: Homo sapiens, MOLM16, 96 h, read-out: IC50, growth inhibition
MOLM-16 cells = experiment: RNA-seq analysis, MOLM-16; format: cell-based, human
[6] = tested on: c-Myc; STAT3 Y705 phosphorylation; experiment: Immunoblotting of c-Myc and pSTAT3; format: cell-based, human; conditions: 0.5 μM, 24 hr
Summary of the method: as §1

[7] = tested on: SU-DHL-1 and SUP-M2 cells; experiment: Annexin V apoptosis assay; format: cell-based, human; conditions: 48 hr
Summary of the method: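 Cells collected at the end of treatment, washed in cold PBS, stained with an Annexin V-FLUOS kit per the maker's protocol, and analysed by flow cytometry.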

STAT3 [8] = molecular target: T1, STAT3; experiment: Pharmacodynamics: STAT3 protein in xenograft tumors; format: in vivo, NOD/SCID mice bearing human xenograft tumors
MOLM-16 tumors = experiment: MOLM-16 xenograft efficacy; format: in vivo, NOD/SCID female mice
Summary of the method: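 NOD/SCID female mice were injected subcutaneously in 5 mg/ml Matrigel with MOLM-16 (3 × 10^6), SU-DHL-1 (1 × 10^7) or SUP-M2 (1 × 10^7) cells. At about 150 mm3, mice were size-matched and randomised. Test compound or vehicle (10% PEG400 + 90% PBS) was given on the indicated schedules. Tumours were measured 2–3 times weekly, with volume = length×width²/2. TGI was calculated from group medians.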

mouse STAT3 protein = mouse STAT3 protein (Mus musculus, UniProt P42227); experiment: Pharmacodynamics in mouse tissues; format: in vivo, CD-1 mice; conditions: single dose 100 mg/kg i.v.
Chain of mouse STAT3 protein (P42227 whole entry): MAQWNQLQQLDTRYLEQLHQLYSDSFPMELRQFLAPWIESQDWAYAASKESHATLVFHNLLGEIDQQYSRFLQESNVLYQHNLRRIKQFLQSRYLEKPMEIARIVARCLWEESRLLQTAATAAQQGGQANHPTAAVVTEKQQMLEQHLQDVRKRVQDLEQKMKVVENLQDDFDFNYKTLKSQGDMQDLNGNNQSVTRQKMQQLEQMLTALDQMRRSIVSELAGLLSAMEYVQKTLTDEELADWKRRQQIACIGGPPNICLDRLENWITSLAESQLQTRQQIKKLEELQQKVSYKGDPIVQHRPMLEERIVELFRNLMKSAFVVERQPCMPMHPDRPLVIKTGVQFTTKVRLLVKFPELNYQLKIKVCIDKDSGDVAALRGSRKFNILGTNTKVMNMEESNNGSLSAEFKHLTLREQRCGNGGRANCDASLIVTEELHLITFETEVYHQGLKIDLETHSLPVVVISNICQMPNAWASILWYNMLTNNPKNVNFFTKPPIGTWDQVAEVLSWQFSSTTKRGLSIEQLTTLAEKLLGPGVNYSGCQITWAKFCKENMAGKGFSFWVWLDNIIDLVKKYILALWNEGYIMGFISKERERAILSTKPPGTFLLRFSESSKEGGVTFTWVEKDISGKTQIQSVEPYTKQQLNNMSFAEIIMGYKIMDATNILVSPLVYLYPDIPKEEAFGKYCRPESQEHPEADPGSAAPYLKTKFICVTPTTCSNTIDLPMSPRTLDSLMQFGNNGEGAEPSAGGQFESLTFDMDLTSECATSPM
Summary of the method: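 Female outbred CD-1 mice received a single i.v. dose. At set time points, liver, spleen, heart and kidney were collected and analysed by immunoblotting.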

STAT3 protein = STAT3 protein (Mus musculus, UniProt P42227); experiment: STAT3 degradation in murine cells; format: cell-based
Chain of STAT3 protein (P42227 whole entry): as above

[9] = tested on: STAT proteins in MOLM-16 and SU-DHL-1 tumors; experiment: Multiplexed quantitative proteomics in xenograft tumors; format: in vivo, mice; conditions: 25 mg/kg i.v., 6 hr
[10] = Body weight and signs of toxicity in efficacy experiments; format: in vivo, mice; conditions: all efficacy experiments
Summary of the method: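 Animal weights and signs of toxicity were recorded 2–3 times per week in NOD/SCID female mice with subcutaneous xenografts. Mice received test compound or vehicle (10% PEG400 + 90% PBS) on the indicated schedules.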

[11] = 100 mg/kg weekly or 50 mg/kg twice weekly for 4 weeks

T1 sequence (P40763 whole entry): as the sequence (P42227 whole entry) above, with D760E counted along it
Chain of STAT5A (P42229 136-705): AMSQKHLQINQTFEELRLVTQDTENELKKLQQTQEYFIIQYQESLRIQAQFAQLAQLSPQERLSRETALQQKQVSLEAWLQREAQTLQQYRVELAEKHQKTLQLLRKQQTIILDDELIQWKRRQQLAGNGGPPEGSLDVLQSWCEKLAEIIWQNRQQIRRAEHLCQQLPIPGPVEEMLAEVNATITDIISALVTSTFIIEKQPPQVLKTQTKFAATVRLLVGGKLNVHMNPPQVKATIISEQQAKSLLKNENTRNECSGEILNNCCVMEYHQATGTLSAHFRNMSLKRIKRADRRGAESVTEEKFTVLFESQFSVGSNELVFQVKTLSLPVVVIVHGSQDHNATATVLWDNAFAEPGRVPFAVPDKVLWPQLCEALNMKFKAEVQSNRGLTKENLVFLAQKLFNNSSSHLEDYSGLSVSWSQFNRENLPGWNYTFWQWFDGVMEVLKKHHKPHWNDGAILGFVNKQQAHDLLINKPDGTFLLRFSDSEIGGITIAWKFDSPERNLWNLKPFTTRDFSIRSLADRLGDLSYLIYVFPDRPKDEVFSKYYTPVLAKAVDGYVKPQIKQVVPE

NC(=O)CC[C@H](NC(=O)[C@@H]1CC[C@@H]2CCN(C(=O)CCCCCC#Cc3cccc4c3CN(C3CCC(=O)NC3=O)C4=O)C[C@H](NC(=O)c3cc4cc(C(F)(F)P(=O)(O)O)ccc4[nH]3)C(=O)N21)C(=O)NC(c1ccccc1)c1ccccc1 (stereo partly drawn) [SD-36, ((2-(((5S,8S,10aR)-8-(((S)-5-amino-1-(benzhydrylamino)-1,5-dioxopentan-2-yl)carbamoyl)-3-(8-(2-(2,6-dioxopiperidin-3-yl)-1-oxoisoindolin-4-yl)oct-7-ynoyl)-6-oxodecahydropyrrolo[1,2-a][1,5]diazocin-5-yl)carbamoyl)-1H-indol-5-yl)difluoromethyl)phosphonic acid]
STAT3 protein depleted (STAT3 [1]; DEL, 250 nM, 7 hr): > 50%
STAT3 protein depleted (STAT3 [1]; KI-JK, 250 nM, 7 hr): > 50%
levels of activated pSTAT3 (Y705) (STAT3 [1]; MOLM-16, 0.25 μM): effectively reduced
STAT3 protein depleted (STAT3 [1]; MOLM-16, 250 nM, 4 hr): > 90%
cellular STAT3 protein in SD-36 insensitive cell lines (STAT3 [1]; SD-36 insensitive cell lines): effectively depleted
STAT3 protein depleted (STAT3 [1]; SU-DHL-1, 250 nM, 7 hr): > 50%
hook effect (STAT3 [1]; concentrations as high as 10 μM, all cell lines tested): not observed
levels of STAT3 protein in PBMCs (STAT3 [1]; human PBMCs, 24 hr): potently and effectively reduced
Kd (STAT5A): ~5 µM
Kd (STAT5B): > 10 µM
Kd (STAT6): > 10 µM
effect on other STATs ([2]; MOLM-16 and SU-DHL-1 cells): without effect on other STATs
degradation of STAT1, STAT4 and other STATs ([2]; human PBMCs, 24 hr): failed to degrade
degradation of homozygous Y705F mutant STAT3 (mutated STAT3 proteins [3]): effectively degrades
degradation of endogenous D661Y and K658R mutant STAT3 (mutated STAT3 proteins [4]; 1 μM, 24 hr): efficiently degrades
degradation of STAT3 with mutations of Arg609 or Ser611/Ser613 (mutated STAT3 proteins [4]; transfected MDA-MB-231, 1 μM, 16 hr): resistant to degradation
DNA binding activities of STAT1, STAT5A or STAT5B [5]: no significant effect
IC50 (MOLM-16): 0.035 µM
genes down-regulated by ≥2-fold (p≤0.05) (MOLM-16 cells; MOLM-16, 1 μM, 8 hr): 125 genes
genes up-regulated by ≥2-fold (p≤0.05) (MOLM-16 cells; MOLM-16, 1 μM, 8 hr): 34 genes
genes down-regulated ≥2-fold (p≤0.05) (MOLM-16 cells; MOLM-16, 24 hr): 301 genes
genes up- or down-regulated ≥2-fold (p≤0.05), total (MOLM-16 cells; MOLM-16, 24 hr): 348 genes
genes up-regulated ≥2-fold (p≤0.05) (MOLM-16 cells; MOLM-16, 24 hr): 47 genes
expression of c-Myc [6]: reduced
apoptosis [7]: strong apoptotic cell death
STAT3 protein level in MOLM-16 tumors, of controls (STAT3 [8]; 4 days after a single dose): < 50%
depletion of STAT3 protein in MOLM-16 and SU-DHL-1 tumors (STAT3 [8]; single dose, 6 hr): near-complete depletion
persistence of near-complete STAT3 depletion (STAT3 [8]; single dose, MOLM-16 and SU-DHL-1 tumors): > 24 h
duration of reduced STAT3 protein level (STAT3 [8]; single i.v. dose): > 4 days
STAT3 protein depleted in MOLM-16 tumors (STAT3 [8]; single i.v. dose 25 mg/kg, 1 hr): > 80%
persistence of regression after cessation of treatment (MOLM-16 tumors; [11]): at least 2 weeks
tumor response (MOLM-16 tumors; [11]): complete tumor regression
tumor growth (MOLM-16 tumors; 25 and 50 mg/kg weekly for 4 weeks): effectively inhibited tumor growth
mouse STAT3 protein in liver, spleen, heart and kidney (mouse STAT3 protein): profound and durable depletion
STAT3 protein degradation in murine cells (STAT3 protein): efficiently degraded
effect on other STAT proteins in tumors [9]: no significant effect on other STAT proteins
weight loss or other signs of toxicity [10]: no significant weight loss
